# Reference: ChEMBL document CHEMBL2311304, “Design, synthesis and in vitro and in vivo antitumor activities of novel bivalent β-carbolines” (Eur J Med Chem, 2013)
# pIC50: −log10 of the molar value.
# Test system: A-375
# Assay: Cytotoxicity against human malignant melanoma A375 cells assessed as reduction in optical density by MTT assay
# Format: functional, cell-based
# Settings: not given
# Summary of the method: (§1)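 Cells were cultured in RPMI-1640 with 10% (v/v) fetal calf serum, 100 µg ml-1 penicillin and 100 µg ml-1 streptomycin at 37 °C in humidified 5% CO2. Compounds were dissolved in DMSO, with final DMSO at 2% (v/v) or lower. MTT staining was used, with three replicate wells per point. IC50 is the concentration giving a 50% drop in optical density versus untreated cells.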
row,SMILES,pIC50
1,CCOC(=O)c1cc2c3ccccc3n(CCCCCCn3c4ccccc4c4cc(C(=O)OCC)nc(-c5cc(OC)c(OC)c(OC)c5)c43)c2c(-c2cc(OC)c(OC)c(OC)c2)n1,< 3.70
2,Cc1nccc2c3ccccc3n(CCCCCCn3c4ccccc4c4ccnc(C)c43)c12,4.42
3,Cc1nccc2c3cc(Br)ccc3n(CCCCCCn3c4ccc(Br)cc4c4ccnc(C)c43)c12,< 3.70
4,CCOC(=O)c1cc2c(cn1)[nH]c1ccccc12,< 3.70
5,Cc1nccc2c3ccccc3n(CCCCCn3c4ccccc4c4ccnc(C)c43)c12,< 3.70
6,CCOC(=O)c1cc2c3ccccc3n(CCCCCCCCCn3c4ccccc4c4cc(C(=O)OCC)nc(-c5cc(OC)c(OC)c(OC)c5)c43)c2c(-c2cc(OC)c(OC)c(OC)c2)n1,< 3.70

# Test system: Mus musculus
# Assay: Toxicity in C57BL/6 mouse assessed as maximum weight loss at 10 mg/kg, ip
# Format: organism-based
# Set-up: dose 10 mg/kg, route intraperitoneal
# Settings: in vivo
row,SMILES,Activity [%]
1,CCOC(=O)c1cc2c(cn1)[nH]c1ccccc12,11.8

# Test system: not listed separately
# Assay: Antitumor activity in mouse Sarcoma 180 cells inoculated mouse assessed as tumor inhibition rate at one fifth of LD50 concentration once a day for consecutive 7 days by ip
# Format: functional
# Set-up: scale not given: the % may be the effect or the level left
# Settings: not given
# Summary of the method: (§2)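 Each tumour line was first grown in mice for 7 days, then harvested. Viable cells (2 × 10^6 per mouse) were injected s.c. into the armpit. Dosing began 24 h later: i.p., about one fifth of LD50, daily for 7 days, 10 female mice per group. […] Body weight was recorded every 3 days. Tumours were excised and weighed on day 21 to give inhibition rate.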
row,SMILES,Activity [%]
1,O=P1(N(CCCl)CCCl)NCCCO1 (configuration not stated) [CYCLOPHOSPHAMIDE ANHYDROUS],85.6
2,CCOC(=O)c1cc2c(cn1)[nH]c1ccccc12,35.2

# Test system: Mus musculus
# Assay: Toxicity in C57BL/6 mouse assessed as heart damage at 1 to 500 mg/kg, ip for 14 days
# Format: organism-based
# Set-up: dose 1-500 mg/kg, route intraperitoneal
# Settings: in vivo, 336 h
# Summary of the method: (§3)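 Healthy C57BL/6 mice (9–12 weeks, 18–22 g) were fasted overnight with free access to water. Each received a single i.p. dose of 1.0–500 mg kg-1 in 0.5% CMC-Na, 10 mice per group (5 male, 5 female). Mice were watched continuously for 2 h, intermittently to 24 h, then occasionally to 14 days for tremor, twitch, jumping and supination. At day 14 they were killed and heart, liver and kidneys were examined macroscopically.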
row,SMILES,Activity
1,Cc1nccc2c3ccccc3n(CCCCCCn3c4ccccc4c4ccnc(C)c43)c12,Non-toxic

# Test system: Mus musculus
# Assay: Neurotoxicity in C57BL/6 mouse at 1 to 500 mg/kg, ip for 14 days
# Format: toxicity, organism-based
# Set-up: dose 1-500 mg/kg, route intraperitoneal
# Settings: in vivo, 336 h
# Summary of the method: as §3
row,SMILES,Activity
1,Cc1nccc2c3ccccc3n(CCCCCCn3c4ccccc4c4ccnc(C)c43)c12,Non-toxic
2,CCOC(=O)c1cc2c(cn1)[nH]c1ccccc12,Non-toxic

# Test system: Mus musculus
# Assay: Toxicity in C57BL/6 mouse assessed as maximum weight loss at 40 mg/kg, ip
# Format: organism-based
# Set-up: dose 40 mg/kg, route intraperitoneal
# Settings: in vivo
# Summary of the method: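 Tumor-bearing mice, 10 females per group, were inoculated s.c. in the armpit with 2 × 10^6 viable tumor cells. Compound was given i.p. once daily for 7 consecutive days, starting 24 h after inoculation. […] Body weight was recorded every 3 days until sacrifice on day 21.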
row,SMILES,Activity [%]
1,Cc1nccc2c3ccccc3n(CCCCCCn3c4ccccc4c4ccnc(C)c43)c12,5.1

# Test system: Mus musculus
# Assay: Toxicity in C57BL/6 mouse assessed as maximum weight loss at 50 mg/kg, ip
# Format: organism-based
# Set-up: dose 50 mg/kg, route intraperitoneal
# Settings: in vivo
row,SMILES,Activity [%]
1,O=P1(N(CCCl)CCCl)NCCCO1 (configuration not stated) [CYCLOPHOSPHAMIDE ANHYDROUS],7.7

# Test system: Mus musculus
# Assay: Toxicity in C57BL/6 mouse assessed as liver damage at 1 to 500 mg/kg, ip for 14 days
# Format: organism-based
# Set-up: dose 1-500 mg/kg, route intraperitoneal
# Settings: in vivo, 336 h
# Summary of the method: as §3
row,SMILES,Activity
1,Cc1nccc2c3ccccc3n(CCCCCCn3c4ccccc4c4ccnc(C)c43)c12,Non-toxic

# Test system: BGC-823
# Assay: Cytotoxicity against human gastric carcinoma BGC823 cells assessed as reduction in optical density by MTT assay
# Format: functional, cell-based
# Settings: not given
# Summary of the method: as §1
row,SMILES,pIC50
1,CCOC(=O)c1cc2c3ccccc3n(CCCCCCn3c4ccccc4c4cc(C(=O)OCC)nc(-c5cc(OC)c(OC)c(OC)c5)c43)c2c(-c2cc(OC)c(OC)c(OC)c2)n1,< 3.70
2,Cc1nccc2c3ccccc3n(CCCCCCn3c4ccccc4c4ccnc(C)c43)c12,3.87
3,Cc1nccc2c3cc(Br)ccc3n(CCCCCCn3c4ccc(Br)cc4c4ccnc(C)c43)c12,< 3.70
4,CCOC(=O)c1cc2c(cn1)[nH]c1ccccc12,< 3.70
5,Cc1nccc2c3ccccc3n(CCCCCn3c4ccccc4c4ccnc(C)c43)c12,< 3.70
6,CCOC(=O)c1cc2c3ccccc3n(CCCCCCCCCn3c4ccccc4c4cc(C(=O)OCC)nc(-c5cc(OC)c(OC)c(OC)c5)c43)c2c(-c2cc(OC)c(OC)c(OC)c2)n1,< 3.70

# Test system: B16
# Assay: Antitumor activity in mouse B16 melanoma cell lines cells inoculated mouse assessed as tumor inhibition rate at one fifth of LD50 concentration once a day for consecutive 7 days by ip
# Format: functional
# Set-up: scale not given: the % may be the effect or the level left
# Settings: not given
# Summary of the method: as §2
row,SMILES,Activity [%]
1,O=P1(N(CCCl)CCCl)NCCCO1 (configuration not stated) [CYCLOPHOSPHAMIDE ANHYDROUS],86.5

# Test system: SK-OV-3
# Assay: Cytotoxicity against human ovary adenocarcinoma SKOV3 cells assessed as reduction in optical density by MTT assay
# Format: functional, cell-based
# Settings: SK-OV-3, Female gonad
# Summary of the method: as §1
row,SMILES,pIC50
1,CCOC(=O)c1cc2c3ccccc3n(CCCCCCn3c4ccccc4c4cc(C(=O)OCC)nc(-c5cc(OC)c(OC)c(OC)c5)c43)c2c(-c2cc(OC)c(OC)c(OC)c2)n1,< 3.70
2,Cc1nccc2c3ccccc3n(CCCCCCn3c4ccccc4c4ccnc(C)c43)c12,4.77
3,Cc1nccc2c3cc(Br)ccc3n(CCCCCCn3c4ccc(Br)cc4c4ccnc(C)c43)c12,4.20
4,CCOC(=O)c1cc2c(cn1)[nH]c1ccccc12,4.03
5,Cc1nccc2c3ccccc3n(CCCCCn3c4ccccc4c4ccnc(C)c43)c12,4.73
6,CCOC(=O)c1cc2c3ccccc3n(CCCCCCCCCn3c4ccccc4c4cc(C(=O)OCC)nc(-c5cc(OC)c(OC)c(OC)c5)c43)c2c(-c2cc(OC)c(OC)c(OC)c2)n1,< 3.70

# Test system: Mus musculus
# Assay: Toxicity in C57BL/6 mouse assessed as kidney damage at 1 to 500 mg/kg, ip for 14 days
# Format: organism-based
# Set-up: dose 1-500 mg/kg, route intraperitoneal
# Settings: in vivo, 336 h
# Summary of the method: as §3
row,SMILES,Activity
1,Cc1nccc2c3ccccc3n(CCCCCCn3c4ccccc4c4ccnc(C)c43)c12,Non-toxic

# Test system: not listed separately
# Assay: Antitumor activity in mouse Lewis lung cancer cells inoculated mouse assessed as tumor inhibition rate at one fifth of LD50 concentration once a day for consecutive 7 days by ip
# Format: functional, Cancer cell lines
# Set-up: scale not given: the % may be the effect or the level left
# Settings: not given
# Summary of the method: as §2
row,SMILES,Activity [%]
1,O=P1(N(CCCl)CCCl)NCCCO1 (configuration not stated) [CYCLOPHOSPHAMIDE ANHYDROUS],97.8
2,Cc1nccc2c3ccccc3n(CCCCCCn3c4ccccc4c4ccnc(C)c43)c12,42.1

# Test system: KB
# Assay: Cytotoxicity against human epidermoid carcinoma of the nasopharynx KB cells assessed as reduction in optical density by MTT assay
# Format: functional, cell-based
# Settings: not given
# Summary of the method: as §1
row,SMILES,pIC50
1,CCOC(=O)c1cc2c3ccccc3n(CCCCCCn3c4ccccc4c4cc(C(=O)OCC)nc(-c5cc(OC)c(OC)c(OC)c5)c43)c2c(-c2cc(OC)c(OC)c(OC)c2)n1,< 3.70
2,Cc1nccc2c3ccccc3n(CCCCCCn3c4ccccc4c4ccnc(C)c43)c12,4.06
3,Cc1nccc2c3cc(Br)ccc3n(CCCCCCn3c4ccc(Br)cc4c4ccnc(C)c43)c12,< 3.70
4,CCOC(=O)c1cc2c(cn1)[nH]c1ccccc12,< 3.70
5,Cc1nccc2c3ccccc3n(CCCCCn3c4ccccc4c4ccnc(C)c43)c12,< 3.70
6,CCOC(=O)c1cc2c3ccccc3n(CCCCCCCCCn3c4ccccc4c4cc(C(=O)OCC)nc(-c5cc(OC)c(OC)c(OC)c5)c43)c2c(-c2cc(OC)c(OC)c(OC)c2)n1,< 3.70

# Test system: not listed separately
# Assay: Acute toxicity in ip treated C57BL/6 mouse for 14 days
# Format: organism-based
# Settings: in vivo
# Summary of the method: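 C57BL/6 mice (9–12 weeks, 18–22 g) were fasted overnight with free water. They received single i.p. doses of 1.0–500 mg kg-1 in 0.5% CMC-Na, 10 mice per group (5 male, 5 female). Mice were watched continuously for 2 h, then intermittently to 24 h, then occasionally to 14 days. Heart, liver and kidneys were checked macroscopically. LD50 was derived graphically.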
row,SMILES,LD50 at 336 h [mg/kg]
1,CCOC(=O)c1cc2c(cn1)[nH]c1ccccc12,32.6

# Test system: 769-P
# Assay: Cytotoxicity against human renal carcinoma 769-P cells assessed as reduction in optical density by MTT assay
# Format: functional, cell-based
# Settings: not given
# Summary of the method: as §1
row,SMILES,pIC50
1,CCOC(=O)c1cc2c3ccccc3n(CCCCCCn3c4ccccc4c4cc(C(=O)OCC)nc(-c5cc(OC)c(OC)c(OC)c5)c43)c2c(-c2cc(OC)c(OC)c(OC)c2)n1,< 3.70
2,Cc1nccc2c3ccccc3n(CCCCCCn3c4ccccc4c4ccnc(C)c43)c12,3.83
3,Cc1nccc2c3cc(Br)ccc3n(CCCCCCn3c4ccc(Br)cc4c4ccnc(C)c43)c12,< 3.70
4,CCOC(=O)c1cc2c(cn1)[nH]c1ccccc12,3.76
5,Cc1nccc2c3ccccc3n(CCCCCn3c4ccccc4c4ccnc(C)c43)c12,< 3.70
6,CCOC(=O)c1cc2c3ccccc3n(CCCCCCCCCn3c4ccccc4c4cc(C(=O)OCC)nc(-c5cc(OC)c(OC)c(OC)c5)c43)c2c(-c2cc(OC)c(OC)c(OC)c2)n1,< 3.70

# Test system: H22
# Assay: Antitumor activity in mouse H22 liver cancer cells inoculated mouse assessed as tumor inhibition rate at one fifth of LD50 concentration once a day for consecutive 7 days by ip
# Format: functional
# Set-up: scale not given: the % may be the effect or the level left
# Settings: not given
# Summary of the method: as §2
row,SMILES,Activity [%]
1,O=P1(N(CCCl)CCCl)NCCCO1 (configuration not stated) [CYCLOPHOSPHAMIDE ANHYDROUS],83.8

# Test system: CT26
# Assay: Antitumor activity in mouse CT26 colon cancer cells inoculated mouse assessed as tumor inhibition rate at one fifth of LD50 concentration once a day for consecutive 7 days by ip
# Format: functional
# Set-up: scale not given: the % may be the effect or the level left
# Settings: not given
# Summary of the method: as §2
row,SMILES,Activity [%]
1,O=P1(N(CCCl)CCCl)NCCCO1 (configuration not stated) [CYCLOPHOSPHAMIDE ANHYDROUS],97.2
2,Cc1nccc2c3ccccc3n(CCCCCCn3c4ccccc4c4ccnc(C)c43)c12,39.6
